Ends that are not written are not given here. * marks the point of attachment. Octanoyl = CCCCCCCC(=O)*
Tests used:
[1] = test system: E. faecalis (ATCC 29212); test: Agar plate-based bactericidal assay; format: cell-based, Enterococcus faecalis; settings: range of ghrelin concentrations tested; data not shown
[2] = test system: E. coli (ATCC 27325); test: Agar plate-based bactericidal assay; format: cell-based, Escherichia coli
Procedure, shortened: (§1)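 Bacteria were grown aerobically overnight in BHI broth at 37°C, washed twice in PBS and suspended at 10^5 cells/mL in 10 mM sodium phosphate, pH 6.8. Suspensions were exposed to the test peptide over a range of concentrations for 2 h at 37°C, aerobically. For salt sensitivity, NaCl was added at 0–150 mM, with 25 μg/ml test peptide or 1 μg/ml reference peptide. Samples were diluted in PBS, plated on BHI agar overnight at 37°C and counted for CFU. Survival is expressed as a percentage of untreated; mean ± SD of three independent experiments.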

[3] = test system: P. aeruginosa (ATCC 15692); test: Agar plate-based bactericidal assay; format: cell-based, Pseudomonas aeruginosa
Procedure, shortened: as §1

[4] = test system: E. coli; test: Measurement of zeta-potential of bacteria treated with peptide; design: species or system Escherichia coli; settings: 5 and 20 μg peptide/10^5 bacterial cells, 10 mM NaPi, 20 min, 37°C
Procedure, shortened: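 Overnight E. coli cultures were washed in PBS and resuspended at 10^8 cells/mL in 10 mM sodium phosphate. Cells were added to phosphate buffer containing peptide to give 5 or 20 μg peptide per 10^5 cells, then incubated 20 min at 37°C. Zeta potential was read on a particle sizer/zetasizer, and the mean was computed by the Smoluchowski equation. Values are mean ± SD of three independent experiments.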

[5] = physiological NaCl concentration (150 mM) in 10 mM NaPi pH 6.8, AG 25 μg/ml
[6] = LL37 1 μg/ml, 10 mM NaPi pH 6.8 with NaCl 0 to 150 mM, dose-dependent

Row | Substance | bactericidal effects (in words) [1] | effect of NaCl on bactericidal activity (in words) [2, 5] | effect of NaCl on bactericidal activity (in words) [3, 5] | effect of NaCl on bactericidal activity (in words) [2, 6] | effect on zeta-potential of E. coli (in words) [4] | effect of NaCl on bactericidal activity (in words) [3, 6]
1 | desacylated ghrelin (GSSFLSPEHQRVQQRKESKKPPAKLQPR; Ghrelin-28 non-acylated; UniProt Q9UBU3 24-51, looked up) [DAG] | neither AG nor DAG showed significant bactericidal effects | – | – | – | – | –
2 | acylated ghrelin (GSS(Octanoyl)FLSPEHQRVQQRKESKKPPAKLQPR; UniProt Q9UBU3 24-51, looked up) [AG] | neither AG nor DAG showed significant bactericidal effects | decreased | decreased | – | – | –
3 | LL37 (LLGDFFRKSKEKIGKEFKRIVQRIKDFLRNLVPRTES; Antibacterial peptide LL-37; UniProt P49913 134-170, looked up) [reference compound] | – | – | – | attenuated | increased the zeta-potential of E. coli | attenuated
